# Experimental data from ChEMBL document CHEMBL4406859, “Antitumor and antiviral activities of 4-substituted 1,2,3-triazolyl-2,3-dibenzyl-L-ascorbic acid derivatives” (Eur J Med Chem, 2019).
# The source made the active and inactive calls. The calls are words filed in the database; no cut-off is given here.
# Legend:
# [1] = tested on: Influenza A virus H3N2; assay: Antiviral activity against Influenza A virus (A/HK/7/87(H3N2)) infected in dog MDCK cells assessed as reduction in virus-induced cytopathogenicity incubated for 7 days by MTS assay; type: functional, organism-based; conditions: A/Hong Kong/7/1987(H3N2); for EC50: 168 h
# [2] = tested on: Influenza A virus; assay: Antiviral activity against Influenza A virus (A/Ned/378/05(H1N1)) infected in dog MDCK cells assessed as reduction in virus-induced cytopathogenicity incubated for 7 days by microscopic analysis; type: functional, organism-based
# [3] = Cytotoxicity against dog MDCK cells assessed as minimum cytotoxic concentration by observing alteration in cell morphology incubated for 3 days by microscopic analysis; type: cell-based, Canis lupus familiaris
# [4] = tested on: Influenza B virus; assay: Antiviral activity against Influenza B virus (B/Ned/537/05) infected in dog MDCK cells assessed as reduction in virus-induced cytopathogenicity incubated for 7 days by microscopic analysis; type: functional, organism-based; conditions: for EC50: 168 h
# [5] = tested on: Influenza A virus H3N2; assay: Antiviral activity against Influenza A virus (A/HK/7/87(H3N2)) infected in dog MDCK cells assessed as reduction in virus-induced cytopathogenicity incubated for 7 days by microscopic analysis; type: functional, organism-based; conditions: A/Hong Kong/7/1987(H3N2); for EC50: 168 h
# [6] = tested on: Influenza A virus; assay: Antiviral activity against Influenza A virus (A/Ned/378/05(H1N1)) infected in dog MDCK cells assessed as reduction in virus-induced cytopathogenicity incubated for 7 days by MTS assay; type: functional, organism-based
# [7] = tested on: MDCK; assay: (§1) Cytotoxicity against dog MDCK cells assessed as reduction in cell viability incubated for 3 days by coulter counter method; type: cell-based, Canis lupus familiaris; conditions: mdck, 72 h
# [8] = tested on: Influenza B virus; assay: Antiviral activity against Influenza B virus (B/Ned/537/05) infected in dog MDCK cells assessed as reduction in virus-induced cytopathogenicity incubated for 7 days by MTS assay; type: functional, organism-based; conditions: for EC50: 168 h
# [9] = tested on: Cytomegalovirus; assay: Antiviral activity against Cytomegalovirus Davis infected in human HELF cells assessed as reduction in virus-induced cytopathogenicity incubated for 7 days by Giemsa staining based microscopic analysis; type: functional, organism-based; conditions: Human betaherpesvirus 5, Davis, 168 h
# Procedure, shortened: (§2)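 Confluent HEL fibroblasts infected with CMV (Davis or AD-169) at 100 PFU/well for 2 h. Residual virus removed, then medium with graded compound concentrations added (duplicate). Incubated 7 days at 37 °C. Cytopathogenicity scored microscopically after ethanol fixation and Giemsa staining. EC50 read from plots of % cytopathogenicity versus concentration.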
# [10] = tested on: Human alphaherpesvirus 1; assay: Antiviral activity against Herpes simplex virus 1 KOS infected in human HELF cells assessed as reduction in virus-induced cytopathogenicity incubated for 7 days by microscopic analysis; type: functional, organism-based; conditions: strain KOS
# [11] = tested on: CFPAC-1; assay: Antiproliferative activity against human CFPAC-1 cells assessed as reduction in cell viability incubated for 72 hrs by MTT assay; type: functional, cell-based
# Procedure, shortened: (§3)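 Cells (ATCC) grown in DMEM with 10 FBS, penicillin/streptomycin, 2 mM glutamine, 37 °C, 5 CO2. 5000 cells/well seeded; after 24 h, freshly prepared dilutions at five concentrations (0.01–100 μM) added for 72 h. MTT read-out; absorbance converted to percentage growth by NIH formulas. Two experiments in quadruplicate; IC50 by linear regression.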
# [12] = tested on: Human alphaherpesvirus 1; assay: Antiviral activity against Herpes simplex virus 1 TK-KOS-ACV infected in human HELF cells assessed as reduction in virus-induced cytopathogenicity incubated for 7 days by microscopic analysis; type: functional, organism-based
# [13] = tested on: Human adenovirus 2; assay: Antiviral activity against Human adenovirus 2 infected in human HELF cells assessed as reduction in virus-induced cytopathogenicity incubated for 7 days by microscopic analysis; type: functional, organism-based
# [14] = tested on: HeLa; assay: Antiproliferative activity against human HeLa cells assessed as reduction in cell viability incubated for 72 hrs by MTT assay; type: functional, cell-based; procedure, shortened: as §3
# [15] = tested on: Cytomegalovirus; assay: Antiviral activity against Cytomegalovirus AD169 infected in human HELF cells assessed as reduction in virus-induced cytopathogenicity incubated for 7 days by Giemsa staining based microscopic analysis; type: functional, organism-based; conditions: Human betaherpesvirus 5, AD169, HELF, 168 h; procedure, shortened: as §2
# [16] = tested on: MCF7; assay: Antiproliferative activity against human MCF7 cells assessed as reduction in cell viability incubated for 72 hrs by MTT assay; type: functional, cell-based; conditions: MCF7, 72 h; procedure, shortened: as §3
# [17] = tested on: Coxsackievirus B4; assay: Antiviral activity against Human coxsackievirus B4 infected in vero cells assessed as reduction in virus-induced cytopathogenicity incubated for 7 days by microscopic analysis; type: functional, organism-based
# [18] = Cytotoxicity against human HELF cells assessed as reduction in cell viability incubated for 3 days by coulter counter method; type: cell-based; conditions: 72 h
# Procedure, shortened: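 HEL cells seeded at 5 x 10^3/well and allowed to proliferate 24 h, then exposed to graded compound concentrations for 3 days at 37 °C. Cell number counted with a Coulter counter.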
# [19] = tested on: Human alphaherpesvirus 2; assay: Antiviral activity against Herpes simplex virus 2 G infected in human HELF cells assessed as reduction in virus-induced cytopathogenicity incubated for 7 days by microscopic analysis; type: functional, organism-based
# [20] = tested on: Reovirus sp.; assay: Antiviral activity against Reovirus infected in vero cells assessed as reduction in virus-induced cytopathogenicity incubated for 7 days by microscopic analysis; type: functional, organism-based
# [21] = tested on: HepG2; assay: Antiproliferative activity against human HepG2 cells assessed as reduction in cell viability incubated for 72 hrs by MTT assay; type: functional, cell-based; conditions: HepG2, 72 h; procedure, shortened: as §3
# [22] = tested on: Human alphaherpesvirus 3; assay: Antiviral activity against thymidine kinase positive Varicella zoster virus infected in human HELF cells assessed as reduction in virus-induced cytopathogenicity incubated for 7 days by Giemsa staining based microscopic analysis; type: functional, organism-based; conditions: Human alphaherpesvirus 3, HELF, 168 h
# [23] = tested on: Human coronavirus 229E; assay: Antiviral activity against Human coronavirus 229E infected in human HELF cells assessed as reduction in virus-induced cytopathogenicity incubated for 7 days by microscopic analysis; type: functional, organism-based
# [24] = tested on: SW-620; assay: Antiproliferative activity against human SW620 cells assessed as reduction in cell viability incubated for 72 hrs by MTT assay; type: functional, cell-based; conditions: SW-620, 72 h; procedure, shortened: as §3
# [25] = tested on: A549; assay: Antiproliferative activity against human A549 cells assessed as reduction in cell viability incubated for 72 hrs by MTT assay; type: functional, cell-based; conditions: A549, 72 h; procedure, shortened: as §3
# [26] = tested on: HCT-116; assay: Antiproliferative activity against human HCT116cells assessed as reduction in cell viability incubated for 72 hrs by MTT assay; type: functional, cell-based; conditions: HCT-116, 72 h; procedure, shortened: as §3
# [27] = tested on: HFF; assay: Cytotoxicity against human HFF cells assessed as reduction in cell viability incubated for 72 hrs by MTT assay; type: cell-based; procedure, shortened: as §3
# [28] = Cytotoxicity against human HELF cells assessed as minimum cytotoxic concentration by observing alteration in cell morphology incubated for 3 days by microscopic analysis; type: cell-based; conditions: HELF cells
# Procedure, shortened: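 Read-out is the minimum cytotoxic concentration (MCC): the lowest compound concentration giving a microscopically detectable change in cell morphology. Measured on confluent human embryonic lung (HEL) fibroblast cultures exposed to a range of compound concentrations.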
# [29] = tested on: Human alphaherpesvirus 3; assay: Antiviral activity against thymidine kinase deficient Varicella zoster virus infected in human HELF cells assessed as reduction in virus-induced cytopathogenicity incubated for 7 days by Giemsa staining based microscopic analysis; type: functional, organism-based; conditions: Human alphaherpesvirus 3, HELF, 168 h
# [30] = tested on: Sindbis virus; assay: Antiviral activity against Sindbis virus infected in vero cells assessed as reduction in virus-induced cytopathogenicity incubated for 7 days by microscopic analysis; type: functional, organism-based
# [31] = as §1; type: cell-based, Canis lupus familiaris; conditions: MDCK cells
# [32] = Influenza A virus, A/Ned/378/05(H1N1), MDCK, 168 h
# [33] = Homo sapiens, CFPAC-1, 72 h, read-out: IC50
Structure (SMILES),EC50 [1] [µM],"EC50 [2, 32] [µM]",MCC at 72 h [3] [µM],EC50 [4] [µM],EC50 [5] [µM],"EC50 [6, 32] [µM]",CC50 [7] [µM],EC50 [8] [µM],EC50 [9] [µM],Activity [10],"IC50 [11, 33] [µM]",Activity [12],IC50 [14] [µM],IC50 [16] [µM],IC50 [21] [µM],IC50 [24] [µM],IC50 [25] [µM],IC50 [26] [µM],IC50 [27] [µM],MCC at 72 h [28] [µM],further results
CC(N)C12CC3CC(CC(C3)C1)C2 (stereo unspecified) [RIMANTADINE],0.01,> 200,> 200,> 200,0.01,> 200,> 200,> 200,,,,,,,,,,,,,
NC12CC3CC(CC(C3)C1)C2 [AMANTADINE],0.03,20,> 100,> 100,0.2,,> 100,> 100,,,,,,,,,,,,,EC50 [6]: 22.6 µM
CC(=O)N[C@H]1[C@H]([C@H](O)[C@H](O)CO)OC(C(=O)O)=C[C@@H]1N=C(N)N [ZANAMIVIR],0.01,,> 100,0.4,0.4,,≥ 100,0.4,,,,,,,,,,,,,
O=C1O/C(=C\Cn2cc(-c3cccc(O)c3)nn2)C(OCc2ccccc2)=C1OCc1ccccc1,,,,,,,,,8.94,inactive,33.7,inactive,74.8,27.8,61.7,69.8,23.3,63.6,42.6,100,Activity [13]: inactive; EC50 [15]: 9.36 µM; Activity [17]: inactive; CC50 [18]: 11.1 µM; Activity [19]: inactive; Activity [1]: inactive; Activity [20]: inactive; Activity [2]: inactive; EC50 [22]: 11.6 µM; Activity [4]: inactive; Activity [23]: inactive; Activity [5]: inactive; Activity [6]: inactive; EC50 [29]: 14.7 µM; Activity [30]: inactive; Activity [8]: inactive
O=C1O[C@H]([C@@H](O)Cn2ccnn2)C(OCc2ccccc2)=C1OCc1ccccc1,53.9,75,> 100,> 100,45,35.1,> 100,> 100,,,> 100,,> 100,> 100,> 100,> 100,> 100,> 100,0.61,,
O=C1O/C(=C\Cn2cc(-c3cc(F)cc(F)c3)nn2)C(OCc2ccccc2)=C1OCc1ccccc1,,,,,,,,,8.94,inactive,,inactive,17.7,> 100,> 100,> 100,> 100,> 100,> 100,100,IC50 ([11]; cfpac-1): Not Active; Activity [13]: inactive; EC50 [15]: 9.36 µM; Activity [17]: inactive; CC50 [18]: > 100 µM; Activity [19]: inactive; Activity [1]: inactive; Activity [20]: inactive; Activity [2]: inactive; EC50 [22]: 14.6 µM; Activity [4]: inactive; Activity [23]: inactive; Activity [5]: inactive; Activity [6]: inactive; EC50 [29]: > 100 µM; Activity [30]: inactive; Activity [8]: inactive
Cc1ccc(-c2cn(C/C=C3\OC(=O)C(OCc4ccccc4)=C3OCc3ccccc3)nn2)cc1,,,,,,,,,5.66,inactive,> 100,inactive,7.48,> 100,> 100,> 100,> 100,> 100,> 100,20,Activity [13]: inactive; EC50 [15]: 8.94 µM; Activity [17]: inactive; CC50 [18]: > 100 µM; Activity [19]: inactive; Activity [1]: inactive; Activity [20]: inactive; Activity [2]: inactive; EC50 [22]: > 4 µM; Activity [4]: inactive; Activity [23]: inactive; Activity [5]: inactive; Activity [6]: inactive; EC50 [29]: 27.6 µM; Activity [30]: inactive; Activity [8]: inactive
NC(=O)c1ncn([C@@H]2O[C@H](CO)[C@@H](O)[C@H]2O)n1 [RIBAVIRIN],1.4,,> 100,5.6,2.3,18.2,,4.6,,,,,,,,,,,,> 250,EC50 [2]: 8.9 µM; CC50 at 72 h [31]: > 100 µM
